Measurements published in ChEMBL document CHEMBL3603808, “Discovery and structure of a new inhibitor scaffold of the autophagy initiating kinase ULK1” (Bioorg Med Chem, 2015).

Columns and labels:
[1] = target: AMP-activated protein kinase, AMPK (Homo sapiens) (UniProt P54646+O43741+P54619+Q9UGJ0+Q9Y478+Q13131+Q9UGI9); test: Inhibition of AMPK (unknown origin) at 2 uM by radioactive filter-binding assay; format: protein-complex assay
In short: (§1)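 Panel profiling of one compound against 50 kinases, carried out in duplicate at the International Centre for Protein Kinase Profiling. Radioactive filter-binding format.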

[2] = target: Calcium/calmodulin-dependent protein kinase kinase 2 (Homo sapiens) (UniProt Q96RR4); test: Inhibition of CAMKKB (unknown origin) at 2 uM by radioactive filter-binding assay; in short: as §1
Chain of Calcium/calmodulin-dependent protein kinase kinase 2 (Homo sapiens) (Q96RR4 2-588 limits assumed): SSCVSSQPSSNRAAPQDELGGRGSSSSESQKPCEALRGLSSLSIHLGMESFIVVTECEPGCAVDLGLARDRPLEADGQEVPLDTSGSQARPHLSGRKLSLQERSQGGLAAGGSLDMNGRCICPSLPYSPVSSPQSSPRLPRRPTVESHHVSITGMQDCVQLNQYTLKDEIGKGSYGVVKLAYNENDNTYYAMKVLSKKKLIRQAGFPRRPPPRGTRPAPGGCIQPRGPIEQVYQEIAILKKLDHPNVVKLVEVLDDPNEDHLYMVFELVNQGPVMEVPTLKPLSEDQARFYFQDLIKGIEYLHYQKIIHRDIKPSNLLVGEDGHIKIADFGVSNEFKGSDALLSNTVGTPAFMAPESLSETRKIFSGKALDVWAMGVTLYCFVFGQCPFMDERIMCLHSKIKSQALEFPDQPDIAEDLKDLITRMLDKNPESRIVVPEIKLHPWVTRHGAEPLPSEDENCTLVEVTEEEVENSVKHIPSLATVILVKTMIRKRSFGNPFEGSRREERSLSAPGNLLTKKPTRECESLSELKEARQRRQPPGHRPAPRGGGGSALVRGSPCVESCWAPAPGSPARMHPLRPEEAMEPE

[3] = target: Serine/threonine-protein kinase PAK 4 (Homo sapiens) (UniProt O96013); test: Inhibition of PAK4 (unknown origin) at 2 uM by radioactive filter-binding assay; in short: as §1
Chain of Serine/threonine-protein kinase PAK 4 (Homo sapiens) (O96013 whole entry, looked up): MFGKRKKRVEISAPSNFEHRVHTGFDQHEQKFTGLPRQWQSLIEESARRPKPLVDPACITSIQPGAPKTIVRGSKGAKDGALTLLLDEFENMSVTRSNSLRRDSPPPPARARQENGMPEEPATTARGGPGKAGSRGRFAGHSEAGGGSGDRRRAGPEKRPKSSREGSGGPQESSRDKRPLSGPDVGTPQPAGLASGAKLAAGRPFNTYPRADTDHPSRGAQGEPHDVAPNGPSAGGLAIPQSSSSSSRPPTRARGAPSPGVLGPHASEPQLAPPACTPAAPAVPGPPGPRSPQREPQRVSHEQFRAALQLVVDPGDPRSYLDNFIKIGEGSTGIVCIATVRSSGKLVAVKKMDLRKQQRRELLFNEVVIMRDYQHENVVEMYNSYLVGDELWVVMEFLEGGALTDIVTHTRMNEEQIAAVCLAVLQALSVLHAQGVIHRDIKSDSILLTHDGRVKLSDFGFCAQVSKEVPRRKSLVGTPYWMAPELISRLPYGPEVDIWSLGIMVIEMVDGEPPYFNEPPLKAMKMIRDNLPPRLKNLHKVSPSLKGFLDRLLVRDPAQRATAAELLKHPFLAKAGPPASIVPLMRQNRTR

[4] = target: MAP/microtubule affinity-regulating kinase 3 (Homo sapiens) (UniProt P27448); test: Inhibition of MARK3 (unknown origin) at 2 uM by radioactive filter-binding assay; in short: as §1
Chain of MAP/microtubule affinity-regulating kinase 3 (Homo sapiens) (P27448 whole entry, looked up): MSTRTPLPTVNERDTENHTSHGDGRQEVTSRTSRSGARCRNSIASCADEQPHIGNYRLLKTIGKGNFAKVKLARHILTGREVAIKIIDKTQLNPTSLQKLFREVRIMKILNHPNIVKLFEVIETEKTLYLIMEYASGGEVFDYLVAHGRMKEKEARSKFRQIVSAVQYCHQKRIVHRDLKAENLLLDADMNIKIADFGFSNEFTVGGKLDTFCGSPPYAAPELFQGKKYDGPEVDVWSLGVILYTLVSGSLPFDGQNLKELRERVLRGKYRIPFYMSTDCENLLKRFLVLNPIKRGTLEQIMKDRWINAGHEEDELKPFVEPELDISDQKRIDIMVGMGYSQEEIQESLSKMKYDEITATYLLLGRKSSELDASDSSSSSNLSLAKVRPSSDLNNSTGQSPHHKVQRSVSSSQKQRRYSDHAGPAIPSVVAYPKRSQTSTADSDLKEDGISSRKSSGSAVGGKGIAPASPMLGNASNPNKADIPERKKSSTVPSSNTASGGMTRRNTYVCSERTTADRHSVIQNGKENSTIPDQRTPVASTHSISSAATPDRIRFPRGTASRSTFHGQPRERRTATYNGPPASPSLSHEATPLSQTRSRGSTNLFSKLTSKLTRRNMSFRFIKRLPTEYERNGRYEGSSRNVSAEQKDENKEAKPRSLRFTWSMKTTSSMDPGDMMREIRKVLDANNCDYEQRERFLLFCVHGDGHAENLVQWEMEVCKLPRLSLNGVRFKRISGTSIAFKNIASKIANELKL

[5] = target: Ribosomal protein S6 kinase alpha-1 (Homo sapiens) (UniProt Q15418); test: Inhibition of RSK1 (unknown origin) at 250 nM by radioactive filter-binding assay; in short: as §1
[6] = target: MAP/microtubule affinity-regulating kinase 3 (Homo sapiens) (UniProt P27448); test: Inhibition of MARK3 (unknown origin) at 250 nM by radioactive filter-binding assay; in short: as §1
[7] = target: Serine/threonine-protein kinase D1 (Homo sapiens) (UniProt Q15139); test: Inhibition of PKD1 (unknown origin) at 250 nM by radioactive filter-binding assay; in short: as §1
Chain of Serine/threonine-protein kinase D1 (Homo sapiens) (Q15139 whole entry): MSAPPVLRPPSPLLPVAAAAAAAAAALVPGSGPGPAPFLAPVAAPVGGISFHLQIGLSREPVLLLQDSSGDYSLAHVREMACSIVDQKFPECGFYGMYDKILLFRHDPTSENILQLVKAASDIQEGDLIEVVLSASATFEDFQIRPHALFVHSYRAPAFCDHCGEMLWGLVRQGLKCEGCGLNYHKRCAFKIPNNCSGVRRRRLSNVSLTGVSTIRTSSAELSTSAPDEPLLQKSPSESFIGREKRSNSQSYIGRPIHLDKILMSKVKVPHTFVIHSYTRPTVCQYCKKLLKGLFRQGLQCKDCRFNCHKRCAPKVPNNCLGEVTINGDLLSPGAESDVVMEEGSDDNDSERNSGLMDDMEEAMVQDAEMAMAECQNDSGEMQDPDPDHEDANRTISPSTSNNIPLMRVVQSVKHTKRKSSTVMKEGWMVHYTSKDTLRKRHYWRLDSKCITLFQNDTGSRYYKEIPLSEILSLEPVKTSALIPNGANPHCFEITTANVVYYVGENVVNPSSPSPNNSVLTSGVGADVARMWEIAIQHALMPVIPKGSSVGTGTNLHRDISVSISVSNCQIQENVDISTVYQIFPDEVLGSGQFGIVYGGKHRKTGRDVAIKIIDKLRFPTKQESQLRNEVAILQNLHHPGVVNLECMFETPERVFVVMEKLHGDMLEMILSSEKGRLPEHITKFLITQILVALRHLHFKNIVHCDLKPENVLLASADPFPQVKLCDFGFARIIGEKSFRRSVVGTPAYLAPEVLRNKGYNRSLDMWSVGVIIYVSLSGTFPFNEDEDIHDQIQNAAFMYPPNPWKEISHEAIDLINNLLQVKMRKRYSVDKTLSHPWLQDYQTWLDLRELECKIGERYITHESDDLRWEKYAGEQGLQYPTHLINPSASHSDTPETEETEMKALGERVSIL

[8] = target: Tyrosine-protein kinase BTK (Homo sapiens) (UniProt Q06187); test: Inhibition of BTK (unknown origin) at 250 nM by radioactive filter-binding assay; in short: as §1
Chain of Tyrosine-protein kinase BTK (Homo sapiens) (Q06187 whole entry): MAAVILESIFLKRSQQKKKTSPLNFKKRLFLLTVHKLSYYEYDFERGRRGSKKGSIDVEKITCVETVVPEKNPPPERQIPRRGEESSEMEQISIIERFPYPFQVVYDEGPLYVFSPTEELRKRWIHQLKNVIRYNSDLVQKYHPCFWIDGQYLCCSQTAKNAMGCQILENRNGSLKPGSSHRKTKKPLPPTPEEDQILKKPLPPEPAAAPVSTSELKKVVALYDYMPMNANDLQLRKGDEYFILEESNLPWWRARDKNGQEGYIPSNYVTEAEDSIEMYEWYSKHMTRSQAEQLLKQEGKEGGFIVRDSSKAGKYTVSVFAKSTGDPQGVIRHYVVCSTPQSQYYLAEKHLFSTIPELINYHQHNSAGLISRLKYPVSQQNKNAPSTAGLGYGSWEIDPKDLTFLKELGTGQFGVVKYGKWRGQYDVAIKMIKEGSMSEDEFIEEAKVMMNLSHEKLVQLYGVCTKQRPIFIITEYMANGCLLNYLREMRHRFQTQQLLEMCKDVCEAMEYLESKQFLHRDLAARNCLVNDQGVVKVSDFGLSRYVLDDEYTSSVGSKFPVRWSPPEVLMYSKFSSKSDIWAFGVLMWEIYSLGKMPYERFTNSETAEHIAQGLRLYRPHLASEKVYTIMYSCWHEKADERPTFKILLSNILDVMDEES

[9] = species: Homo sapiens; test: Inhibition of Aurora (unknown origin) at 250 nM by radioactive filter-binding assay; in short: as §1
[10] = target: Serine/threonine-protein kinase Chk2 (Homo sapiens) (UniProt O96017); test: Inhibition of CHK2 (unknown origin) at 250 nM by radioactive filter-binding assay; in short: as §1
Chain of Serine/threonine-protein kinase Chk2 (Homo sapiens) (O96017 whole entry): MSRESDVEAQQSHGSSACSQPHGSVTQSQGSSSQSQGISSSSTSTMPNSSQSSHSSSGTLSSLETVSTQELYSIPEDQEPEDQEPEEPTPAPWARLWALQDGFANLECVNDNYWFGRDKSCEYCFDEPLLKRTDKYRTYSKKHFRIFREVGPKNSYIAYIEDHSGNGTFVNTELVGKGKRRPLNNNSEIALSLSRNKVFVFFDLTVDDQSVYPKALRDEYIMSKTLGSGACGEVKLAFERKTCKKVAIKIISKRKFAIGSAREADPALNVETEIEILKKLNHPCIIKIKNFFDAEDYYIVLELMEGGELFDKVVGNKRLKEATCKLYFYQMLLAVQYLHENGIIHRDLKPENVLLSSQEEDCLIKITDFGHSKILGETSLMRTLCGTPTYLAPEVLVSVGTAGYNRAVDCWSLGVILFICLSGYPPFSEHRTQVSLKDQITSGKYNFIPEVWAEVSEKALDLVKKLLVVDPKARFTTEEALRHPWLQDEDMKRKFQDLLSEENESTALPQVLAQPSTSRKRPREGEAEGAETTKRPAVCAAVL

[11] = target: Dual specificity tyrosine-phosphorylation-regulated kinase 1A (Homo sapiens) (UniProt Q13627); test: Inhibition of DYRK1A (unknown origin) at 250 nM by radioactive filter-binding assay; in short: as §1
[12] = target: Tyrosine-protein kinase JAK2 (Homo sapiens) (UniProt O60674); test: Inhibition of JAK2 (unknown origin) at 250 nM by radioactive filter-binding assay; in short: as §1
[13] = target: Serine/threonine-protein kinase N2 (Homo sapiens) (UniProt Q16513); test: Inhibition of PRK2 (unknown origin) at 250 nM by radioactive filter-binding assay; in short: as §1
Chain of Serine/threonine-protein kinase N2 (Homo sapiens) (Q16513 whole entry, looked up): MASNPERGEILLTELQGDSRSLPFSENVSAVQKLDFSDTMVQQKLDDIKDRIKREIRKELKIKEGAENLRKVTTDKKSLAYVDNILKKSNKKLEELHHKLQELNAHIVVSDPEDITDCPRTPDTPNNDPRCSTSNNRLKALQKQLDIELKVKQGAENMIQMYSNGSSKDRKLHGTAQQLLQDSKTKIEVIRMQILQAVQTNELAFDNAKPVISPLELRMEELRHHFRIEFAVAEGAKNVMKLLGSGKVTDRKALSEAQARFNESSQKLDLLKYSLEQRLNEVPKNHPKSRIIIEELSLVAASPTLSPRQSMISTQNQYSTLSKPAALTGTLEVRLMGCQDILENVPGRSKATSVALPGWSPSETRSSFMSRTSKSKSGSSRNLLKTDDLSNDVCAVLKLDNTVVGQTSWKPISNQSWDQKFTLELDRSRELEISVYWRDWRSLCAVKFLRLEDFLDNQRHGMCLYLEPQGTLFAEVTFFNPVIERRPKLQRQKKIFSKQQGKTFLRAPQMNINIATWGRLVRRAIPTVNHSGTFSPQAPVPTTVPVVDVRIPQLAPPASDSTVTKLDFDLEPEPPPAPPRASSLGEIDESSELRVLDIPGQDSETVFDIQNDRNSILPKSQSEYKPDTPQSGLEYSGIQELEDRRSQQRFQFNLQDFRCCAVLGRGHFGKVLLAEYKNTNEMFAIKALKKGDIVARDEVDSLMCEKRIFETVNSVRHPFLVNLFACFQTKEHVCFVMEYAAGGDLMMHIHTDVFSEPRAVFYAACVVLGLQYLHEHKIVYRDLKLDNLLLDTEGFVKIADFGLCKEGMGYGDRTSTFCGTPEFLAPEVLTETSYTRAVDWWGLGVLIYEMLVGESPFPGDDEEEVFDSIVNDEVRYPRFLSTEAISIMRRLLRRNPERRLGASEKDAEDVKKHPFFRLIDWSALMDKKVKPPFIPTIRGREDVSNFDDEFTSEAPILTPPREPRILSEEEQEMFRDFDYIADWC

Measured: inhibition

NCCCNc1nc(Nc2cccc(NC(=O)N3CCCC3)c2)ncc1I
> 80%: [1] | [2] | [3] | [4]

c1ccc2c(Nc3cc(C4CCC4)[nH]n3)nc(Nc3ccc4[nH]cnc4c3)nc2c1
not listed: [1] | [2] | [3] | [4]
> 80%: all other assays above
